According to ChEMBL document CHEMBL1124192, “Cyclopentenylcytosine. A carbocyclic nucleoside with antitumor and antiviral properties” (J Med Chem, 1988):
≈ marks a conversion by molar mass, not a printed value.

Legend:
L1210 [1] = assay: Compound was tested for antitumor activity against L1210/ara-C leukemia in mouse at dose 2.25 mg/kg administered intraperitoneally; format: functional; details: L1210, ip, route intraperitoneal
Method in brief: (§1)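 Mice bearing L1210, L1210/ara-C, P388 or P388/ara-C leukaemia. Tumour implanted at the site each line names: ip, sc or ic. Drug given ip in physiologic saline on a QD1-9 schedule, at several dose levels per experiment. Life-span runs ended on day 30. Read-out is median % increase in life span versus tumoured untreated controls, with long-term survivors included.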

Cytomegalovirus [2] = assay: Log value for antiviral activity against Cytomegalovirus (AD169) from MRC5 diploid human embryonic lung cells at 100 ug/mL; format: functional
Method in brief: (§2)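 CMV AD169 yield reduction in MRC5 cells. Subconfluent monolayers infected at MOI 0.2 PFU/cell for 1.5 h at 37 °C, rinsed, then fed drug in MEM + 2% FBS, in duplicate. Drug refed on day 3, cultures harvested on day 6 by freeze-thaw and pooled. Yield titrated by plaque assay under 0.25% agarose overlay for 5–6 days, then formalin-fixed and methylene blue-stained for plaque counts.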

Vero [3] = assay: Cytotoxicity of compound was determined by reduction in number of viable vero monolayer cells after treatment with 10 ug/mL for 4 days; format: functional, Chlorocebus sabaeus
Method in brief: (§3)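 Vero monolayers in duplicate cultures, exposed to each drug concentration in medium at 37 °C in a CO2 incubator for 4 days. Viable cells counted by trypan blue exclusion, and % reduction calculated against untreated control cultures.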

P388 = assay: Number of 30-day survivors out of 6 mice at dose 1.5 mg/kg administered intraperitoneally; format: functional, Mus musculus; details: route intraperitoneal
Vero [4] = assay: Cytotoxicity of compound was determined by reduction in number of viable vero monolayer cells after treatment with 0.1 ug/mL for 4 days; format: functional, Chlorocebus sabaeus; method in brief: as §3
Cytomegalovirus [5] = assay: Log value for antiviral activity against Cytomegalovirus (AD169) from MRC5 diploid human embryonic lung cells at 0.1 ug/mL; format: functional; method in brief: as §2
L1210 [6] = assay: Compound was tested for antitumor activity against L1210 leukemia in mouse at dose 2.25 mg/kg administered intraperitoneally in experiment 1; format: functional; details: L1210, ip, route intraperitoneal; method in brief: as §1
Cytomegalovirus [7] = assay: Log value for antiviral activity against Cytomegalovirus (AD169) from MRC5 diploid human embryonic lung cells at 0.32 ug/mL; format: functional; method in brief: as §2
[8] = Ratio of minimum drug concentration to ID50 of the compound (Adames strain); format: ADME; details: read-out: Therapeutic index
[9] = system: unidentified influenza virus; assay: Inhibitory dose of compound required to inhibit cytopathogenic effects of influenza virus with A2/Aichi/2/68 strain in MDCK cells; format: functional; details: read-out: ID50 (the source's name)
L1210 [10] = assay: Compound was tested for antitumor activity against L1210 leukemia in mouse at dose 1 mg/kg administered intracerebrally in experiment 2; format: functional; details: L1210, central; method in brief: as §1
Human alphaherpesvirus 3 [11] = assay: Compound was tested for antiviral activity against Varicella-Zoster from human diploid foreskin cells in mono layer culture at 10 ug/ml; format: functional
Method in brief: (§4)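 VZV isolate DM625 on Huf cells (human diploid foreskin monolayers). Inoculum was left on after 1 h adsorption at 37 °C. Drug overlay in MEM + 2% FBS without agarose, refed with fresh drug at 72 h, in 2% CO2. Cells fixed in 10% formalin and stained with methylene blue; plaques counted day 6. % plaque reduction versus untreated virus controls, triplicates.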

L1210 [12] = assay: Median percent increase in life span of tumored, treated mice relative to tumored, untreated controls after intraperitoneal dose 4 mg/kg daily (every 4th day); format: functional; details: Mus musculus, L1210, ip
L1210 [13] = assay: Number of 60-day survivors out of 9 tested at dose 1.5 mg/kg administered intraperitoneally; format: functional, Mus musculus; details: route intraperitoneal
Vero [14] = assay: Cytotoxicity of compound was determined by reduction in number of viable vero monolayer cells after treatment with 100 ug/mL for 4 days; format: functional, Chlorocebus sabaeus; method in brief: as §3
L1210 [15] = assay: Compound was tested for antitumor activity against L1210 leukemia in mouse at dose 1.5 mg/kg administered subcutaneously in experiment 1; format: functional; details: L1210, sc, route subcutaneous; method in brief: as §1
Cytomegalovirus [16] = assay: Log value for antiviral activity against Cytomegalovirus (AD169) from MRC5 diploid human embryonic lung cells at 10 ug/mL; format: functional; method in brief: as §2
[17] = system: Japanese encephalitis virus; assay: Inhibitory dose of compound required to inhibit cytopathogenic effects of Japanese encephalitis virus with […] strain in vero cells; format: functional; details: read-out: ID50 (the source's name)
Cytomegalovirus [18] = assay: Log value for antiviral activity against Cytomegalovirus (AD169) from MRC5 diploid human embryonic lung cells at 32 ug/mL; format: functional; method in brief: as §2
Cytomegalovirus [19] = assay: Log value for antiviral activity against Cytomegalovirus (AD169) from MRC5 diploid human embryonic lung cells at 1 ug/mL; format: functional; method in brief: as §2
Human alphaherpesvirus 3 [20] = assay: Compound was tested for antiviral activity against Varicella-Zoster from human diploid foreskin cells in mono layer culture at 3.2 ug/ml; format: functional; method in brief: as §4
Human alphaherpesvirus 3 [21] = assay: Compound was tested for antiviral activity against Varicella-Zoster from human diploid foreskin cells in mono layer culture at 100 ug/ml; format: functional; method in brief: as §4
M5076 = assay: Compound was tested for antitumor activity against M5076 leukemia in mouse at dose 0.5 mg/kg administered intraperitoneally in experiment 1; format: functional; details: M5076, ip, route intraperitoneal
Method in brief: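 Mice bearing M5076 tumour. Drug given ip in physiologic saline, daily on days 1-13, at several dose levels. Experiment ended on day 30. Read-out is median % increase in life span versus untreated tumoured controls, with long-term survivors included.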

Yellow fever virus = assay: Inhibitory dose of compound required to inhibit cytopathogenic effects of yellow fever virus with asibi strain in vero cells; format: functional; details: read-out: ID50 (the source's name)
L1210 [22] = assay: Compound was tested for antitumor activity against L1210 leukemia in mouse at dose 1.5 mg/kg administered intracerebrally in experiment 1; format: functional; details: L1210, central; method in brief: as §1
Mus musculus [23] = assay: Compound was tested for antitumor activity against human LOX melanoma tumor xenografts in athymic mice at dose 1 mg/kg administered intraperitoneally in experiment 1; format: functional; details: ip, route intraperitoneal
Method in brief: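 Athymic mice carrying human LOX melanoma. Drug given ip in saline on a QD1-9 schedule, at several dose levels. Life-span experiment ended on day 30. Read-out is % increase in life span versus untreated tumoured controls, with long-term survivors included.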

Mus musculus [24] = assay: Compound was tested for antitumor activity against human A549 lung tumor xenografts in athymic mice at dose 2 mg/kg administered subrenal capsule in experiment 2; format: functional
Human alphaherpesvirus 3 [25] = assay: Compound was tested for antiviral activity against Varicella-Zoster from human diploid foreskin cells in mono layer culture at 1 ug/ml; format: functional; method in brief: as §4
L1210 [26] = assay: Number of 60-day survivors out of 10 tested at dose 2.25 mg/kg administered intraperitoneally; format: functional, Mus musculus; details: route intraperitoneal
Cytomegalovirus [27] = assay: Log value for antiviral activity against Cytomegalovirus (AD169) from MRC5 diploid human embryonic lung cells at 3.2 ug/mL; format: functional; method in brief: as §2
Mus musculus [28] = assay: Compound was tested for antitumor activity against human A549 lung tumor xenografts in athymic mice at dose 1.5 mg/kg administered subrenal capsule in experiment 1; format: functional
L1210 [29] = assay: Number of 60-day survivors out of 10 tested at dose 1 mg/kg administered intraperitoneally; format: functional, Mus musculus; details: route intraperitoneal
Vero [30] = assay: Cytotoxicity of compound was determined by reduction in number of viable vero monolayer cells after treatment with 0.032 ug/mL for 4 days; format: functional, Chlorocebus sabaeus; method in brief: as §3

Structure (SMILES): Nc1ccn([C@@H]2C=C(CO)[C@@H](O)[C@H]2O)c(=O)n1
- ILS at 2.25 mg/kg (L1210 [1]): > 650%
- Reduction in virus yield (Cytomegalovirus [2]): 2 pfu/ml
- Reduction (Vero [3]): 64%
- No. of survivors (P388): 3
- Reduction (Vero [4]): 50%
- Reduction in virus yield (Cytomegalovirus [5]): 0.8 pfu/ml
- ILS at 2.25 mg/kg (L1210 [6]): 125%
- Reduction in virus yield (Cytomegalovirus [7]): 1.3 pfu/ml
- selectivity ratio [8]: 0.3
- IC50 [9]: 18.2 µg/mL (≈ 76.1 µM)
- ILS at 1 mg/kg (L1210 [10]): 42%
- Plaque reduction (Human alphaherpesvirus 3 [11]): 33%
- ILS at 4 mg/kg (L1210 [12]): 91%
- No. of survivors (L1210 [13]): 5 count
- Reduction (Vero [14]): 66%
- ILS at 1.5 mg/kg (L1210 [15]): 109%
- Reduction in virus yield (Cytomegalovirus [16]): 1.9 pfu/ml
- IC50 [17]: 0.1 µg/mL (≈ 0.418 µM)
- Reduction in virus yield (Cytomegalovirus [18]): 2 pfu/ml
- Reduction in virus yield (Cytomegalovirus [19]): 1.4 pfu/ml
- Plaque reduction (Human alphaherpesvirus 3 [20]): 33%
- Plaque reduction (Human alphaherpesvirus 3 [21]): 41%
- ILS at 0.5 mg/kg (M5076): 5%
- IC50 (Yellow fever virus): 5.05 µg/mL (≈ 21.1 µM)
- ILS at 1.5 mg/kg (L1210 [22]): 45%
- ILS at 1 mg/kg (Mus musculus [23]): 119%
- ILS at 2 mg/kg (Mus musculus [24]): 92%
- Plaque reduction (Human alphaherpesvirus 3 [25]): 36%
- No. of survivors (L1210 [26]): 6
- Reduction in virus yield (Cytomegalovirus [27]): 1.5 pfu/ml
- ILS at 1.5 mg/kg (Mus musculus [28]): -59%
- No. of survivors (L1210 [29]): 6
- Reduction (Vero [30]): 3%
